Source: PubChem BioAssay
KCNQ1 pot – potentiators or activators of human KCNQ1 potassium channel. P51787. CHO-K1 KCNQ1, thallium flux FluxOR fluorescence; active compounds read high. B-score at 10 µM. 310,000 tested, 0.35% active. AID 2648;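 active = fluorescence ratio B-score, a plate-corrected score, at least three library SD, with initial intensity B-score within 5 SD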
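Doses: Single concentration per compound, DMSO matched to controls | Test system: KCNQ1-transfected CHO-K1 cells | Timing: 90 min dye loading and 20 min compound exposure, both at room temperature | Measured by: Kinetic FluxOR thallium fluorescence, 10-s 1-Hz baseline, 110-s post-stimulus read | Medium: Assay buffer with matched DMSO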
KCNK9 block – inhibitors of human KCNK9 two-pore domain potassium channel; B-score at 10 µM; HEK293 KCNK9, FluxOR thallium flux fluorescence; active compounds read low; 310,000 tested, 1.2% active; Q9NPC2; AID 488922;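 active = ratio B-score over 3 SD below the library mean, with starting fluorescence within 5 SD of its mean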;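 also: negative B-score means less thallium flux so channel inhibition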
hERG protect – hERG (human) protection from proarrhythmic block; Q12809; CHO-hERG, FluxOR thallium flux, dofetilide IC70 present; activation (rescue from dofetilide block), less the hit threshold, % at 10 µM; 310,000 tested, 0.51% active; AID 1511;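 active = activation above the mean of controls blocked by dofetilide plus 5 SD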;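 also: thallium influx through hERG after potassium depolarization seen as dye fluorescence rise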
Target sequence (Q12809 whole entry, looked up): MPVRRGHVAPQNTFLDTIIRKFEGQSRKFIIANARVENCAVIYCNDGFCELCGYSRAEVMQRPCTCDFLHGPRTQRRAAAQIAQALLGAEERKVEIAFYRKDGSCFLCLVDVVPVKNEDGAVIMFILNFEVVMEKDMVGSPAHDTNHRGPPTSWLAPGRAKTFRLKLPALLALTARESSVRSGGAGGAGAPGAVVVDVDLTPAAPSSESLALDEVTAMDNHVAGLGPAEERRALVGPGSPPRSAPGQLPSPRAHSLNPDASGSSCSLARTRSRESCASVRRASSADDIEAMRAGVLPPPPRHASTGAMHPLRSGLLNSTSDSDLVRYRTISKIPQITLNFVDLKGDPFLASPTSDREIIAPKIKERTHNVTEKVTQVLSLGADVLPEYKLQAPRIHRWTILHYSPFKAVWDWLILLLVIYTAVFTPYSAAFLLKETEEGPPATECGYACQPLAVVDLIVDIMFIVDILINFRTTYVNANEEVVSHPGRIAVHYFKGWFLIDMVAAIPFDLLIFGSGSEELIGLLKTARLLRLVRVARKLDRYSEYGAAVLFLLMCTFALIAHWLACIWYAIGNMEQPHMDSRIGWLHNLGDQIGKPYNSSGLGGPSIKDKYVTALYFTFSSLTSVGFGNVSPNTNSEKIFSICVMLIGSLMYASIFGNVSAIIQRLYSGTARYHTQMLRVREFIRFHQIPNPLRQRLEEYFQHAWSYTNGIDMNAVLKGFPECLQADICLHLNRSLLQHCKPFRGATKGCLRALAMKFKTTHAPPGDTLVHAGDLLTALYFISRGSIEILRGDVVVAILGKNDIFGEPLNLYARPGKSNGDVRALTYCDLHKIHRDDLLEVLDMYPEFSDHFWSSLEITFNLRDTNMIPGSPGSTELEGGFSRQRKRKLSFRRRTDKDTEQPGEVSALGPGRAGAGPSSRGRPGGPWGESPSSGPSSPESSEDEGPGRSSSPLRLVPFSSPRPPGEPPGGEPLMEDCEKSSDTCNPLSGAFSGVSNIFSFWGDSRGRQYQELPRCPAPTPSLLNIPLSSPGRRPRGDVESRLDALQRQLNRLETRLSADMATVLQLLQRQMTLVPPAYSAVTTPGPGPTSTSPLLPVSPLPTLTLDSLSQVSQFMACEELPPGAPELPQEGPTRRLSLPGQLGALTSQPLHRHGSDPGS
Kir21 block – inhibitors of mouse Kir2.1 inward-rectifier potassium channel; P35561; HEK293-Kir2.1, FluxOR thallium flux fluorescence; active compounds read low; B-score at 10 µM; 310,000 tested, 0.85% active; AID 1672;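 active = fluorescence ratio B-score at or below minus 3 SD of library scores, with starting-brightness B-score within 2 SD, cut at about -4.2 in these data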;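 also: channel flux triggered by added potassium and thallium sulfate stimulus; B-score of peak minus minimum fluorescence over baseline after thallium stimulus; more negative B-score means stronger Kir2.1 block with less thallium influx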
KCNQ1 inh – inhibitors of human KCNQ1 potassium channel. CHO-K1 KCNQ1, FluxOR thallium flux fluorescence; active compounds read high. P51787. B-score at 10 µM. 310,000 tested, 1.3% active;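 active = compounds whose thallium flux B-score, printed positive for inhibition, exceeds three library SD while starting fluorescence stays within three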;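 also: channel opened by potassium depolarization with thallium stimulus after 20 min compound exposure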
KCNK3 block – human KCNK3 channel inhibition, primary screen. O14649. CHO-KCNK3 thallium flux, FluxOR fluorescence; active compounds read low. B-score at 10 µM. 340,000 tested, 0.84% active. AID 602410;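 active = B-score under library mean minus 4 SD, starting fluorescence ratio at most library mean plus 5 SD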;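 also: more negative B-score means stronger inhibition of thallium flux through KCNK3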
Numbers without * were called inactive; i = inactive; · = no result shown. Only some compounds are listed: those with a hit (about 3.7% of all), similar ones and a draw of the others.

SMILES	KCNQ1 pot	KCNK9 block	hERG protect	Kir21 block	KCNQ1 inh	KCNK3 block
CC(=O)c1[nH]c(C)c(C(=O)N2CCCC(Nc3cccc(F)c3)C2)c1C (stereo not drawn)	i	i	-5.2	-0.06	i	i
OCCCc1nc2n(n1)C(c1ccccc1Cl)C=C(c1cccs1)N2 (stereo not drawn)	i	i	-16.7	-2.49	i	-10.2*
Cc1cccc(-c2cc3nc4c(c(NCc5ccco5)n3n2)CCCC4)c1	i	-7.22*	-9.1	0.57	i	i
CCOc1ccc(Br)cc1S(=O)(=O)Nc1ccc(C(=O)Nc2ccc(C)cc2)cc1	i	-7.07*	-3.5	0.44	i	i
CCOc1ccc(C(=O)OCc2nnc(-c3cccs3)o2)cc1OC	i	i	-15.7	0.21	i	i
C=CCn1c(=N)n(CC(=O)c2ccc(Br)cc2)c2ccccc21	i	i	-13.7	0.45	i	i
COc1ccc(C(=O)Nc2ccccc2)cc1NC(=O)c1ccc([N+](=O)[O-])cc1	i	i	-0.8	0.8	i	i
CCc1ccc2oc(=O)cc(CN(C)Cc3ccccc3)c2c1	i	i	-8.6	-0.98	i	i
CCOC(=O)CSc1nc2c(sc(=S)n2-c2ccc(CC)cc2)c(=O)[nH]1	i	i	-13.8	0.67	6*	i
COc1cccc(/C=N/Nc2ccc(C(=O)O)cc2)c1O	i	i	5.5*	-0.98	i	i
O=C(Nc1ccccc1C(=O)O)c1ccc2c(c1)C(=O)N(c1cccc([N+](=O)[O-])c1)C2=O	i	i	7.0*	0.52	i	i
Cc1cc(=O)oc2cc(OCCSCCN3CCCCC3)ccc12	i	i	-9.2	1.23	i	i
Cc1ccc(C)c(OCCCCn2cnc3ccccc3c2=O)c1	i	i	-9.0	-1.72	i	i
COc1cc(S(=O)(=O)NCC(c2ccco2)N2CCCCC2)ccc1NC(C)=O (stereo not drawn)	·	·	·	·	·	i
CCS(=O)(=O)C1=NN2C(=N)/C(=C\c3ccc(OS(=O)(=O)c4ccccc4)cc3)C(=O)N=C2S1	i	i	-20.4	1.5	i	i
CC(C(=O)NCCCc1ccccc1)c1ccc([N+](=O)[O-])cc1 (stereo not drawn)	i	i	-4.8	-4.42*	i	i
O=C(OCC(=O)N1CCN(c2ccccc2)CC1)c1cccc(Cl)c1	i	i	-10.3	0	i	i
COC(=O)C1=C(C)NC(=O)/C1=C\c1cc(C)n(-c2cccc(C)c2)c1C	i	i	-16.7	2.31	9*	i
Cc1cc(C(=O)NC2CCCc3c2cnn3-c2ccc(C(C)(C)C)cc2)nn1C (stereo not drawn)	i	i	-22.8	-0.84	8*	i
CO/N=C(/CS(=O)(=O)Cc1ccccc1Cl)c1ccc(Cl)cc1Cl	i	i	-7.3	0.52	i	i
COc1ccc(Nc2nc(N)c3ccccc3n2)c(OC)c1	i	i	-4.5	-5.11*	i	i
C[C@@H](NC(=O)/C(C#N)=C/c1ccc(O)c(O)c1)c1ccccc1	·	·	·	·	·	i
CC(=O)N(CCC(Cc1ccccc1)c1ccc2c(c1)OCO2)Cc1ccc(Cl)cc1 (stereo not drawn)	i	-7.28*	-0.1	-3.84	11*	-8.88*
O=C1C=CC(=C(c2ccc(O)cc2)c2ccc(O)cc2)C=C1	·	·	·	·	·	i
CC(C)(C)NC(=O)NC(=O)COC(=O)c1c(F)cccc1Cl	i	i	-7.1	1.59	i	i
SMILES	KCNQ1 pot	KCNK9 block	hERG protect	Kir21 block	KCNQ1 inh	KCNK3 block
CC(C)n1c(CSCc2ccc(Cl)cc2Cl)n[nH]c1=S	i	i	-6.0	-4.55*	i	i
O=C(Cc1noc2ccccc12)NNC(=S)Nc1ccccc1	i	i	5.7*	-0.34	i	i
O=C(NCCn1cc(SCc2ccccc2)c2ccccc21)c1c(F)cccc1F	i	i	-12.5	-0.68	i	i
O=C(N/N=C(\c1ccccc1)c1cccnc1)c1cc(O)ccc1O	i	i	-3.3	-0.43	i	·
COc1cc(C2(c3ccc(O)c(OC)c3)C(=O)Nc3c(C)cc(Br)cc32)ccc1O	9*	i	-9.1	-2.44	i	i
CCc1ccccc1Nc1nc(N)nc(COC(=O)CCNS(=O)(=O)c2ccccc2)n1	i	-8.06*	-16.9	-0.03	i	i
COc1ccc(Cl)cc1NC(=O)CN(C)C(=O)c1ccc(N2CCCCC2)c([N+](=O)[O-])c1	i	i	-8.2	0.47	i	i
CCOC(=O)C1CCN(C(=O)Cc2c(C(=O)O)n(CC)c3ccccc23)CC1	i	i	5.5*	-0.6	i	i
Cc1cc(NS(=O)(=O)c2ccc(NC(=O)CCCOc3ccccc3C)cc2)no1	i	i	-6.0	2.18	i	i
Cc1ccc(C(O)(CNCc2ccccc2)c2ccccc2)cc1 (stereo not drawn)	i	i	-7.2	-10.5*	i	i
CC(C)c1cccc(C(C)C)c1NC(=O)COC(=O)[C@H](C)NC(N)=O	i	i	11.0*	-1.52	i	i
CN(C)S(=O)(=O)c1ccc(C(=O)NCc2nnc(SCC(=O)Nc3ccc(F)cc3)n2-c2ccc(F)cc2)cc1	i	i	-14.7	0.91	i	i
CCCCn1nnc(NC(=O)Cc2ccc(Cl)cc2)n1	i	i	6.0*	1.1	i	i
CC1CN(C(=O)c2cccc(S(=O)(=O)N3CCN(c4ccc(F)cc4)CC3)c2)CC(C)O1 (stereo not drawn)	i	i	-8.5	-0.7	i	i
CC(C)=CCc1cc2c(=O)c3c(O)c4c(cc3oc2c(O)c1O)OC(C)C4(C)C (stereo not drawn)	i	i	-25.3	0.85	6*	·
O=C(c1ccc(Cl)cc1[N+](=O)[O-])N(Cc1ccccc1)Cc1ccccc1	i	i	-14.2	-0.58	i	·
CC(C)Nc1nc(Cl)nc(N(C#N)CN2C(=O)c3ccccc3C2=O)n1	i	i	-17.1	-5.16*	i	i
O=c1c(O)c(-c2cccs2)oc2ccc(Cl)cc12	72*	i	34.8*	-7.37	i	i
CCOc1ccccc1NC(=O)c1ccc(NC(=O)c2ccco2)cc1	i	-6.59*	-8.3	0	i	i
Cc1cc2c(=Cc3ccc(N(C)C)cc3)c3ccccc3n2[n+]1C	·	·	·	·	·	-10*
CCN(Cc1ccccc1)S(=O)(=O)c1ccccc1Br	·	·	·	·	·	i
O=C(CSc1c2c(nc3cc(Cl)ccc13)CCCC2)NCc1ccco1	i	i	-20.8	-6.45*	i	i
O=c1c(O)c(-c2ccccc2)oc2cc(O)cc(O)c12	·	·	·	·	·	i
O=[N+]([O-])c1cccnc1N1CCCCC1	i	i	-9.0	0.9	i	i
Cc1ccc(S(=O)(=O)N2CCOCC2)cc1N/N=C(\C#N)c1nc2ccccc2[nH]1	i	i	-16.4	-0.47	6*	i
